Data as given in ChEMBL document CHEMBL1772978, “Exploration of the activity of 7-pyrrolidino-8-methoxyisothiazoloquinolones against methicillin-resistant Staphylococcus aureus (MRSA)” (J Med Chem, 2011).
Converted amounts (≈) assume the structure as drawn.

Experiments:
Staphylococcus aureus [1] = experiment: Ratio of levofloxacin MIC to compound MIC for methicillin-resistant Staphylococcus aureus clinical isolate; type: functional
Escherichia coli = experiment: Antibacterial activity against Escherichia coli ATCC25922 after 24 hrs by microdilution method; type: functional; settings: ATCC25922, 24 h
Method in brief: (§1)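 MIC taken as the lowest concentration with no visible bacterial growth after 18-24 h at 37 °C, given in μg/mL; modal value of multiple experiments.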

[2] = Inhibition of Staphylococcus aureus topoisomerase 4 Ser80Phe mutant-mediated decatenation of kDNA after 30 mins by gel electrophoresis assay
Staphylococcus aureus [3] = experiment: Ratio of vancomycin MIC to compound MIC for methicillin-resistant Staphylococcus aureus clinical isolate; type: functional
Staphylococcus aureus [4] = experiment: Ratio of ciprofloxacin IC50 to compound IC50 for Staphylococcus aureus topoisomerase 4 Ser80Phe mutant
[5] = Cytotoxicity against human Hep2 cells after 72 hrs by alamar blue assay; type: cell-based; settings: HEp-2 cells
[6] = test system: DNA gyrase subunit A (Staphylococcus aureus), P20831 [S84L]; experiment: Ratio of ciprofloxacin IC50 to compound IC50 for Staphylococcus aureus DNA gyrase Ser84Leu mutant
Staphylococcus aureus [7] = experiment: Antibacterial activity against methicillin- and quinolone-resistant Staphylococcus aureus ATCC700699 after 24 hrs by microdilution method; type: functional; settings: ATCC700699, 24 h
Method in brief: (§2)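 Broth microdilution; MIC read as the lowest compound concentration that prevents visible bacterial growth after incubation at 37 °C for 18–24 h, and expressed in μg/mL.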

DNA gyrase = DNA gyrase (Staphylococcus aureus, UniProt P0A0K8+P20831); experiment: Inhibition of wild-type Staphylococcus aureus DNA gyrase assessed as inhibition of supercoiling of pBR322 DNA after 60 min by gel electrophoresis assay; type: protein-complex assay
Staphylococcus aureus [8] = experiment: Antibacterial activity against methicillin-resistant Staphylococcus aureus clinical isolate after 24 hrs by microdilution method; type: functional; method in brief: as §2
DNA gyrase subunit A = DNA gyrase subunit A (Staphylococcus aureus, UniProt P20831, S84L); experiment: Inhibition of Staphylococcus aureus DNA gyrase Ser84Leu mutant assessed as inhibition of supercoiling of pBR322 DNA after 60 min by gel electrophoresis assay
[9] = Inhibition of wild-type Staphylococcus aureus topoisomerase 4-mediated decatenation of kDNA after 30 mins by gel electrophoresis assay
Staphylococcus aureus [10] = experiment: Antibacterial activity against methicillin-resistant Staphylococcus aureus ATCC 700699 after 24 hrs by microdilution method; type: functional; settings: ATCC700699, 24 h; method in brief: as §2
Staphylococcus aureus [11] = experiment: Antibacterial activity against methicillin-sensitive Staphylococcus aureus ATCC 29213 after 24 hrs by microdilution method; type: functional; settings: ATCC 29213, 24 h; method in brief: as §1
[12] = biological target: DNA gyrase (Staphylococcus aureus) (UniProt P0A0K8+P20831); experiment: Ratio of ciprofloxacin IC50 to compound IC50 for wild-type Staphylococcus aureus DNA gyrase; type: protein-complex assay
Staphylococcus aureus [13] = experiment: Ratio of ciprofloxacin IC50 to compound IC50 for wild-type Staphylococcus aureus topoisomerase 4

| Compound | MIC (Escherichia coli) | IC50 [2] | CC50 at 72 h [5] | MIC (Staphylococcus aureus [7]) | MIC50 (Staphylococcus aureus [8]) | MIC90 (Staphylococcus aureus [8]) | IC50 [9] | MIC (Staphylococcus aureus [10]) | MIC (Staphylococcus aureus [11]) | other results |
| --- | --- | --- | --- | --- | --- | --- | --- | --- | --- | --- |
| COc1c(N2CC[C@@H](C(C)(C)N)C2)c(F)cc2c(=O)c3c(=O)[nH]sc3n(C3CC3)c12 | 0.06 mg/L (≈ 0.139 µM) | 0.6 µM | 9 µM | 0.06 mg/L (≈ 0.139 µM) | 0.06 mg/L (≈ 0.139 µM) | 0.25 mg/L (≈ 0.578 µM) | 0.12 µM | 0.06 mg/L (≈ 0.139 µM) | 0.004 mg/L (≈ 0.00925 µM) | Ratio (Staphylococcus aureus [1]): 256; Ratio (Staphylococcus aureus [3]): 4; Ratio (Staphylococcus aureus [4]): 95; Ratio [6]: > 48; IC50 (DNA gyrase): 0.68 µM; IC50 (DNA gyrase subunit A): 4.2 µM |
| COc1c(N2CC[C@@H](C(C)N)C2)c(F)cc2c(=O)c3c(=O)[nH]sc3n(C3CC3)c12 (mixture of isomers) | 0.02 mg/L | – | 9 µM | 0.06 mg/L | – | – | – | – | 0.004 mg/L | – |
| COc1c(N2CC[C@@H]([C@H](C)N)C2)c(F)cc2c(=O)c3c(=O)[nH]sc3n(C3CC3)c12 (mixture of isomers) | 0.008 mg/L | 0.47 µM | 6 µM | 0.06 mg/L | 0.06 mg/L | 0.5 mg/L | 0.04 µM | 0.06 mg/L | 0.002 mg/L | Ratio IC50 [12]: 91; Ratio (Staphylococcus aureus [4]): 121; Ratio IC50 (Staphylococcus aureus [13]): 75; Ratio [6]: > 62; IC50 (DNA gyrase): 0.68 µM; IC50 (DNA gyrase subunit A): 3.2 µM |
| CNC(C)[C@@H]1CCN(c2c(F)cc3c(=O)c4c(=O)[nH]sc4n(C4CC4)c3c2OC)C1 (mixture of isomers) | 0.03 mg/L | – | 42 µM | 0.25 mg/L | – | – | – | – | 0.008 mg/L | – |
| CN[C@@H](C)[C@@H]1CCN(c2c(F)cc3c(=O)c4c(=O)[nH]sc4n(C4CC4)c3c2OC)C1 (mixture of isomers) | 0.03 mg/L | 1.16 µM | 12 µM | 0.25 mg/L | – | – | 0.11 µM | 0.25 mg/L | 0.008 mg/L | IC50 (DNA gyrase): 1.1 µM; IC50 (DNA gyrase subunit A): 18.7 µM |
| CNC(C)[C@H]1CCN(c2c(F)cc3c(=O)c4c(=O)[nH]sc4n(C4CC4)c3c2OC)C1 (mixture of isomers) | 0.13 mg/L | – | > 100 µM | 2 mg/L | – | – | – | – | 0.06 mg/L | – |
| CCNC(C)[C@@H]1CCN(c2c(F)cc3c(=O)c4c(=O)[nH]sc4n(C4CC4)c3c2OC)C1 (mixture of isomers) | 0.06 mg/L | – | 40 µM | 0.25 mg/L | – | – | – | – | 0.008 mg/L | – |
| COc1c(N2CC[C@@H]([C@H](C)NCCF)C2)c(F)cc2c(=O)c3c(=O)[nH]sc3n(C3CC3)c12 (mixture of isomers) | 0.06 mg/L | 0.66 µM | 73 µM | 0.13 mg/L | – | – | 0.06 µM | 0.13 mg/L | 0.002 mg/L | IC50 (DNA gyrase): 1.32 µM; IC50 (DNA gyrase subunit A): 12 µM |
| COc1c(N2CC[C@@H](C(C)NC(C)C)C2)c(F)cc2c(=O)c3c(=O)[nH]sc3n(C3CC3)c12 (mixture of isomers) | 0.5 mg/L | – | 51 µM | 0.5 mg/L | – | – | – | – | 0.02 mg/L | – |
| COc1c(N2CC[C@@H](C(C)NC3CC3)C2)c(F)cc2c(=O)c3c(=O)[nH]sc3n(C3CC3)c12 (mixture of isomers) | 0.06 mg/L | – | 25 µM | 0.06 mg/L | – | – | – | – | 0.004 mg/L | – |
| COc1c(N2CCC(CNCC(C)C)C2)c(F)cc2c(=O)c3c(=O)[nH]sc3n(C3CC3)c12 (racemic) | 0.13 mg/L (≈ 0.282 µM) | – | 46 µM | 4 mg/L (≈ 8.68 µM) | – | – | – | – | 0.06 mg/L (≈ 0.13 µM) | – |
| COc1c(N2CCC(C(C)(C)NC3CC3)C2)c(F)cc2c(=O)c3c(=O)[nH]sc3n(C3CC3)c12 (racemic) | 0.25 mg/L (≈ 0.529 µM) | – | 54 µM | 0.25 mg/L (≈ 0.529 µM) | – | – | – | – | 0.02 mg/L (≈ 0.0423 µM) | – |
| O=C(O)c1cn(C2CC2)c2cc(N3CCNCC3)c(F)cc2c1=O [CIPROFLOXACIN] | – | 57 µM | > 100 µM | 32 mg/L (≈ 96.6 µM) | – | – | 3 µM | 32 mg/L (≈ 96.6 µM) | 0.25 mg/L (≈ 0.754 µM) | – |
| CO/N=C1\CN(c2nc3c(cc2F)c(=O)c(C(=O)O)cn3C2CC2)CC1CN (stereo not drawn) [GEMIFLOXACIN] | 4 mg/L (≈ 10.3 µM) | 9.8 µM | – | – | – | – | 0.4 µM | 2 mg/L (≈ 5.14 µM) | 0.03 mg/L (≈ 0.077 µM) | IC50 (DNA gyrase subunit A): > 200 µM |
| C[C@H]1COc2c(N3CCN(C)CC3)c(F)cc3c(=O)c(C(=O)O)cn1c23.C[C@H]1COc2c(N3CCN(C)CC3)c(F)cc3c(=O)c(C(=O)O)cn1c23.O [LEVOFLOXACIN] | – | – | – | – | 16 mg/L | > 16 mg/L | – | – | – | – |
| CC(=O)NC[C@H]1CN(c2ccc(N3CCOCC3)c(F)c2)C(=O)O1 [LINEZOLID] | – | – | – | – | 1 mg/L (≈ 2.96 µM) | 2 mg/L (≈ 5.93 µM) | – | – | – | MIC (Staphylococcus aureus [8]): 1 mg/L (≈ 2.96 µM) |
| COc1c(N2C[C@@H]3CCCN[C@@H]3C2)c(F)cc2c(=O)c(C(=O)O)cn(C3CC3)c12 [MOXIFLOXACIN] | 0.03 mg/L (≈ 0.0747 µM) | 11.9 µM | > 100 µM | 4 mg/L (≈ 9.96 µM) | – | – | 1 µM | 2 mg/L (≈ 4.98 µM) | 0.06 mg/L (≈ 0.149 µM) | – |
| Cc1onc(-c2ccccc2)c1C(=O)N[C@@H]1C(=O)N2[C@@H]1SC(C)(C)[C@@H]2C(=O)O [OXACILLIN] | – | – | – | – | > 16 mg/L | > 16 mg/L | – | – | – | – |
| CN[C@H](CC(C)C)C(=O)N[C@H]1C(=O)N[C@@H](CC(N)=O)C(=O)N[C@H]2C(=O)N[C@H]3C(=O)N[C@H](C(=O)N[C@H](C(=O)O)c4cc(O)cc(O)c4-c4cc3ccc4O)[C@H](O)c3ccc(c(Cl)c3)Oc3cc2cc(c3O[C@@H]2O[C@H](CO)[C@@H](O)[C@H](O)[C@H]2O[C@H]2C[C@](C)(N)[C@H](O)[C@H](C)O2)Oc2ccc(cc2Cl)[C@H]1O [VANCOMYCIN] | – | – | – | – | 1 mg/L (≈ 0.69 µM) | 1 mg/L (≈ 0.69 µM) | – | – | – | – |
